Assay [1] has as its system NCI-H460. The assay is described as follows: Induction of apoptosis in human NCI-H460 cells at 20 uM after 6 hrs by flow cytometric analysis. In kind it is functional. The method, boiled down:
(§1)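 H460 cells plated for 6 h, then treated with 5, 10 or 20 μM. Cells washed, trypsin-EDTA detached and resuspended in PBS, then stained with annexin V and propidium iodide plus RNase and 0.1% Triton X-100 for 30 min at 37 °C before flow cytometry. Figure legend gives 6 h incubation.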

For assay [2], the system named is NCI-H460. The assay is described as follows: Induction of apoptosis in human NCI-H460 cells assessed as viable cells at 20 uM after 6 hrs by annexinV-propidium iodide staining based flow cytometric analysis relative to control. It is filed as functional. The following applies: NCI-H460, 6 h, read-out: Activity. The method, boiled down: as §1
In general terms: A flow cytometer gives signals particle by particle.

In the assay on NCI-H460 [1], `COc1cccc(/C=C/C(=O)/C=C/c2cccc(OC)c2OC)c1OC` registered an Activity of 29.63%. The viability at 20 µM with NCI-H460 [2] was 57.3%.

For the origin of these results see ChEMBL document CHEMBL1781992, “A novel monocarbonyl analogue of curcumin, (1E,4E)-1,5-bis(2,3-dimethoxyphenyl)penta-1,4-dien-3-one, induced cancer cell H460 apoptosis via activation of endoplasmic reticulum stress signaling pathway” (J Med Chem, 2011).
